Bioassay records (PubChem BioAssay)
Rows were chosen to be rich in hits. Some 27% of all compounds tested hit in one or more screens of this group.
CYP2C9 act = human CYP2C9 activators, primary screen, biochemical, luminescence | Cytochrome P450 2C9 (Homo sapiens), P11712 | recombinant CYP2C9, luciferin-H conversion; stronger effect = higher value; factor 1 = untreated enzyme, 0 = blocked | activation factor at 5 µM | actives 1.4% (n = 96,000) | AID 1024, 2008;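 active = activation factor of 2 or more for CYP2C9 at a 5 µM dose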
CYP2C19 activ = human CYP2C19 activators, primary screen, biochemical, luminescence. AID 1025, 2008. activation factor at 5 µM. Cytochrome P450 2C19 (Homo sapiens), P33261. recombinant CYP2C19, luciferin-H EGE luminescence; stronger effect = higher value; 0 = fully inhibited enzyme, 1 = untreated enzyme. 96,000 tested, under 10 active;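 active = activation factor of at least 2 at 5 µM in the primary screen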
Target sequence (P33261 whole entry, looked up): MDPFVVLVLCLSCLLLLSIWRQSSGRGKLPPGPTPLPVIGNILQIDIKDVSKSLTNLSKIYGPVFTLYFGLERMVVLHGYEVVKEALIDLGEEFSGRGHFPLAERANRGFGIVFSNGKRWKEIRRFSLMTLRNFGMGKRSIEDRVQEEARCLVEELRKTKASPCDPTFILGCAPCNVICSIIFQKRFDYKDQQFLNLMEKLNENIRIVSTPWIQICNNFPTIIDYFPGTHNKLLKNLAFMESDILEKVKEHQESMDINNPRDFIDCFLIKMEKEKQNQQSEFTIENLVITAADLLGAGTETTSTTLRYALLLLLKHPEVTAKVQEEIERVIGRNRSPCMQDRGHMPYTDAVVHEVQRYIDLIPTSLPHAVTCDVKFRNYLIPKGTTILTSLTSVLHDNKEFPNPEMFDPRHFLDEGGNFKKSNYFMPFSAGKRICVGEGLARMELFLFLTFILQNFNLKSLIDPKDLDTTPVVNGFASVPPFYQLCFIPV
CYP2C19 inh = blockers of cytochrome P450 2C19 activity – biochemical, luminescence, ADME assay, primary screen; P33261; CYP2C19 Supersomes, luciferin-H EGE luminescence, 30 min; inhibition, % at 5 µM; actives 21% (n = 96,000);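 active = CYP2C19 inhibition above a set limit at 5 µM in the primary screen, cut at about 50% in these data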
CYP2C9 inh = blockers of cytochrome P450 2C9 activity – biochemical, luminescence, ADME assay, primary screen; P11712; CYP2C9 Supersomes, luciferin-H conversion; inhibition, % at 5 µM; actives 20% (n = 96,000); AID 777, 2007;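 active = blocking of liver enzyme CYP2C9 beyond about 50% at 5 µM, limit read from the data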
Rev-RRE block = HIV-1 Rev-RRE binding inhibitors, primary screen, biochemical, FRET, protein-RNA interaction. Rev peptide-RRE RNA binding. inhibition, % at 8 µM. actives 0.79% (n = 97,000);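 active = inhibition above the screen-wide mean plus 3 SD, cut at about 35% in these data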
Target sequence (P05866 whole entry, looked up): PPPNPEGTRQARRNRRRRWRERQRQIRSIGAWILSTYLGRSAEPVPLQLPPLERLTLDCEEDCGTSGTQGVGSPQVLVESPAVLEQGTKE
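Assay system: Rev peptide and RRE RNA, both fluorescently labelled; times: 5 min preincubation and 15 min binding, 25 °C; detection: FRET, ex 480 nm, em 540 and 671 nm; read-out basis: % inhibition from 671/540 nm acceptor-to-donor ratio, scaled between controls; benchmarks: DMSO low control, neomycin B high control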
Cav3 T inh = Cav3.2 calcium influx blockers – cell-based, Fluo-4 calcium fluorescence, FDSS, MLSMR library, primary screen | Voltage-dependent T-type calcium channel subunit alpha-1H (Homo sapiens), O95180 | Cav3.2-expressing cells; stronger effect = lower value | B-score at 10 µM | actives 4% (n = 100,000);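 active = single-dose well whose peak fluorescence ratio is a statistical outlier from its plate by either plate-standardised score or position-corrected B-score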
A number is an active result; n = inactive; x = no result shown.

SMILES | CYP2C9 act | CYP2C19 activ | CYP2C19 inh | CYP2C9 inh | Rev-RRE block | Cav3 T inh
COc1ccc(CCNC(=O)CCSc2nc(-c3ccco3)cc(C(F)(F)F)n2)cc1 | n | n | n | n | n | n
COc1cccc(NC(=O)c2ccccc2NS(C)(=O)=O)c1 | n | n | n | 65 | n | n
Cc1cc2nc(C3CCN(CC4COc5ccccc5O4)CC3)[nH]c2cc1C (configuration not stated) | n | n | 53.9 | n | n | -6.26
O=C(Cn1nc(C(F)(F)F)c2c1CCCCC2)N1CCOCC1 | n | n | n | n | n | x
FC(F)(F)c1ccc(Oc2ccc3c(C(F)(F)F)cc(C(F)(F)F)nc3n2)cc1 | n | n | n | n | n | n
COc1cccc(NC(=S)NNC(=O)c2ccccc2OC(F)F)c1 | n | n | n | 64.2 | n | n
CC(=O)OCCNC(=O)Cn1cnc2c1c(=O)n(C)c(=O)n2C | n | n | n | n | x | n
O=C(c1cc(-c2ccc3c(c2)OCO3)on1)N1CCN(c2ccc(F)cc2)CC1 | n | n | n | n | n | n
Cc1cccc(OCCCCc2c(C)n[nH]c2C)c1 | n | n | 89 | 76 | n | -5.8
Cc1oc(-c2ccccc2F)nc1CS(=O)(=O)CC(=O)N1CCc2ccccc21 | n | n | n | n | x | -4.74
CCOc1ccc(C2=CS/C(=C(\C#N)c3nnc4n3CCCCC4)N2CC)cc1 | n | n | 54 | n | n | n
Nc1nc(CSc2ncn(-c3ccccc3)n2)cs1 | n | n | 81.9 | n | n | n
Cc1ccccc1Cn1ccc(NC(=O)c2cnn3c2NC(c2ccccc2)CC3C(F)(F)F)n1 (configuration not stated) | n | n | 67.3 | 96.0 | n | n
O=C(NCc1ccncc1)C1CCCCC1 | n | n | n | n | n | n
COc1ccc(Cl)cc1NC(=O)C12CCC(C)(C(=O)O1)C2(C)C (configuration not stated) | n | n | 83 | n | n | n
CSc1ccc(Cl)c(C(=O)OCC(=O)NCC(C)C)c1 | n | n | 66 | n | n | n
O=C(CSc1ccccc1C(=O)NCCCN1CCCC1=O)NCc1ccco1 | n | n | n | n | n | n
CCOC(=O)CN1C(=O)c2ccccc2C1=O | n | n | n | n | n | n
Cc1ccc(C(=O)NNC(=S)Nc2cccc3ccccc23)s1 | n | n | n | 65 | n | n
Cc1ccc2nc(NC(=O)C3CCCN(S(=O)(=O)c4cccc5nsnc45)C3)sc2c1 (configuration not stated) | n | n | n | 52 | n | n
CCOc1ccc(NC(=O)CSc2nnc(Cc3cccn3C)n2-c2ccc(OC)cc2)cc1 | n | n | n | n | n | n
CCCCCCc1cc2cc(S(=O)(=O)c3ccc(C)cc3)c(=O)oc2cc1O | x | x | x | x | x | n
O=C(Nc1ccccc1)N(Cc1ccccc1)CC(O)C(F)(F)F (configuration not stated) | n | n | n | n | n | n
CCCc1cc(=O)[nH]c(SCC(=O)Nc2ccccc2C#N)n1 | n | n | n | n | n | n
Cc1nc2sc3c(c2c2nnc(SCC(=O)NCc4ccco4)n12)CCCC3 | n | n | 98 | 72 | n | n
SMILES | CYP2C9 act | CYP2C19 activ | CYP2C19 inh | CYP2C9 inh | Rev-RRE block | Cav3 T inh
CCn1c(SCC(=O)N2CCCc3ccccc32)nc2cccnc21 | n | n | n | n | n | n
O=C(COC(=O)c1ccc(S(=O)(=O)NCc2ccco2)cc1)NC1CCCCC1 | n | n | n | n | n | n
COc1ccccc1N1CCN(C(c2cccs2)c2nnnn2C2CCCC2)CC1 (configuration not stated) | n | n | 94 | 88 | n | n
COc1ccc(OCC(=O)N(C)Cc2ccccc2)cc1 | n | n | 97 | n | x | n
CC(C)c1ccc(N(C(=O)C(F)(F)F)C(C(=O)NC2CCCCC2)c2ccncc2)cc1 (configuration not stated) | n | n | n | n | n | x
COc1cccc(CNn2c(-c3cccc(C)c3)nc3ccccc3c2=O)c1O | n | n | 80 | n | n | n
CCCOc1cccc(-c2cc(C(=O)NNC(=S)NCC)c3ccccc3n2)c1 | n | n | n | 70 | n | x
Cc1ccc(-n2[nH]c(C)c(/C=N/c3ccccn3)c2=O)cc1 | n | n | n | n | n | n
c1cc2cn[nH]c2cc1NC1CCCCCC1 | n | n | 99 | 64 | n | n
O=C(c1ccco1)N(Cc1ccco1)c1ccc(O)cc1 | n | n | n | 54 | x | n
COc1ccc(NC(=O)CN2CCN(S(=O)(=O)c3ccc(Cl)cc3)CC2)cc1 | n | n | 81 | n | n | n
COc1cc(CCC(=O)Nc2cc(Cl)ccc2N2CCN(C)CC2)cc(OC)c1OC | n | n | 64 | n | n | n
CCCCS(=O)(=O)NC1=NCN(C2CCN(Cc3ccccc3)CC2)CN1 | x | x | x | x | n | x
O=C(NCCc1ccncc1)C12CC3CC(CC(C3)C1)C2 | n | n | 94 | n | n | n
CNc1cnn(-c2ccccc2)c(=O)c1Cl | n | n | n | n | n | n
CCCCOc1ccc(S(=O)(=O)Nc2ccc(NC(C)=O)cc2)cc1 | x | x | x | x | n | n
Cc1onc(-c2c(Cl)cccc2Cl)c1C(=O)NCCc1ccc(S(N)(=O)=O)cc1 | n | n | n | 72.7 | n | n
CCN1CCN(c2nc3c(c(=O)[nH]c(=O)n3C)n2CCSc2nc3ccccc3s2)CC1 | n | n | n | n | n | n
O=C(NCC(=O)N(c1ccc2c(c1)OCCO2)C(C(=O)NC1CCCC1)c1ccco1)c1ccco1 (configuration not stated) | x | x | x | x | n | n
Cc1ccc(S(=O)(=O)n2cnc3cc([N+](=O)[O-])ccc32)c(C)c1C | n | n | n | n | n | n
Cc1cc(/C=C2/SC(=S)N(c3cccc(Cl)c3)C2=O)c(C)n1-c1cccnc1 | x | x | x | x | 39 | n
Clc1ccc(-c2nn3c(-c4ccncc4)nnc3s2)c(Cl)c1 | n | n | 84 | n | x | x
COc1cccc(OC)c1OCCN(C)C | n | n | n | n | n | n
CCOc1cc(S(=O)(=O)N2CCC(Cc3ccccc3)CC2)c(OCC)cc1-n1cnnn1 | n | n | 53 | 73 | x | n
NC(=O)CS(=O)(=O)c1nc2ccccc2n1Cc1ccccc1F | n | n | n | n | n | n
CC1CCCC(NC(=O)c2ccc(CNc3c(N4CCCC4)c(=O)c3=O)cc2)C1C (configuration not stated) | n | n | n | n | x | n
